According to publication PMC3755880 (The Biochemical journal, 2009):
No end group written: not given here.

Columns and labels:
PKN [1] = molecular target: T1, PKN (Homo sapiens, UniProt Q16512); settings: cited from earlier work; for inhibition of kinase activity of PKN: ref [20]
[2] = system: interaction between Iα and the catalytic domain of PKN1; settings: ref [24]; cited from earlier work
cellular membranes = settings: ref [28]; cited from earlier work
[3] = system: androgen receptor-induced tumour cell proliferation; settings: by inhibition of PKN1; ref [7]; cited from earlier work
human PKN1 [4] = molecular target: T2, human PKN1 (Homo sapiens, UniProt Q16512); assay: In vitro kinase assay, δpeptide substrate, PKN1 catalytic domain; type: biochemical; settings: for inhibition of peptide kinase activity of PKN1: δpeptide substrate, various peptide concentrations, up to 50 μM, 30 °C, 5 min, pH 7.5, 40 μM ATP, representative of three independent experiments
T2 sequence (Q16512 543-942 limits assumed): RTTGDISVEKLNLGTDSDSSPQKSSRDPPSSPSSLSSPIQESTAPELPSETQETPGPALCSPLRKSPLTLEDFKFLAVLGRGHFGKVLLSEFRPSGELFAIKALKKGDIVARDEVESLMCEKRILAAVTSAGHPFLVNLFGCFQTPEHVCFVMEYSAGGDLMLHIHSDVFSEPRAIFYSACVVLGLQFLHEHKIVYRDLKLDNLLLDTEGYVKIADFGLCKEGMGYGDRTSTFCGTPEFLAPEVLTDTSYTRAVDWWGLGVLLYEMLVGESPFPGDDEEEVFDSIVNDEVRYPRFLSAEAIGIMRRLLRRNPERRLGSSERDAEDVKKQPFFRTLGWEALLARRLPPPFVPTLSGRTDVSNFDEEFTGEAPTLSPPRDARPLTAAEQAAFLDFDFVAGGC

[5] = system: catalytic domain of all isoforms of PKNs; settings: ref [24], cited from earlier work
PKA = settings: ref [24]; cited from earlier work
PKCδ = settings: ref [24]; cited from earlier work
rat PKCα = assay: Phosphorylation of GST-tagged oligopeptides by PKCα; type: biochemical; settings: GST-fused peptide substrate; 30 °C, 5 min
Method in brief: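 GST-fused rat PKCα catalytic domain (332–end) was Sf9/baculovirus-expressed and purified. Reactions were stopped in boiled Laemmli buffer, run on 15% SDS/PAGE, and phosphorylation was read by radioactivity imaging.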

rat PKCδ = assay: Phosphorylation of GST-tagged oligopeptides by PKCδ; type: biochemical; settings: GST-fused peptide substrate; 30 °C, 5 min
human PKN1 [6] = molecular target: T2, human PKN1; assay: Phosphorylation of GST-tagged oligopeptides by PKN1; type: biochemical; settings: GST-fused peptide substrate; 30 °C, 5 min
PKN [7] = molecular target: T1, PKN; assay: In vitro kinase assay, PKN; type: biochemical; settings: Supplementary Figure S4
Method in brief: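 Catalytic domains of human PKN1 (543–end) and PKC isoforms were GST-fused, baculovirus/Sf9-expressed and affinity-purified. 10 ng kinase was incubated 5 min at 30 °C in 20 mM Tris/HCl pH 7.5, 4 mM MgCl2, 40 μM ATP, [γ-32P]ATP, 100 μM δpeptide (PKCδ 137–153, A147S) and BSA or GST, ± peptides. Reactions were read on P81 paper by Cherenkov counting; no-peptide activity = 100%.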

T1 sequence (Q16512 543-942 limits assumed): as above

CCCCC/C=C\C/C=C\C/C=C\C/C=C\CCCC(=O)O [Arachidonic acid, arachidonic acid]
activation of PKN in vitro (PKN [1]; ref [1]): activated
effect on interaction between Iα and catalytic domain of PKN1 [2]: directly interfere with the interaction
relief of autoinhibition of wild-type PKN1 by Iα [2]: relieve the catalytic activity of wild-type PKN1 from autoinhibition by Iα

CC1CNCCN1S(=O)(=O)c1cccc2cnccc12 (stereo not shown) [H-7]
inhibition of kinase activity of PKN (PKN [1]): potently inhibit

O=C(O)CCCc1ccc2ccc3cccc4ccc1c2c34 [Pyrenebutyrate, pyrenebutyrate]
ability of CPP-fused peptides to translocate across cellular membranes (cellular membranes): improve the ability of CPP-fused peptides to translocate across cellular membranes

Cn1cc(C2=C(c3cn(CCCSC(=N)N)c4ccccc34)C(=O)NC2=O)c2ccccc21 [Ro318220]
effect on androgen receptor-induced tumour cell proliferation [3]: blocks proliferation

CN(C)CCCn1cc(C2=C(c3c[nH]c4ccccc34)C(=O)NC2=O)c2ccccc21 [bisindolylmaleimide I]
inhibition of kinase activity of PKN (PKN [1]): potently inhibit

AEVTFRNPVIERIPRLRR
inhibition of peptide kinase activity of PKN1 (human PKN1 [4]): partially inhibited

His6-tagged Iα: His-tagged region comprising amino acid residues 455–511 of PKN1
inhibition of PKN kinase activity by His-tagged Iα ([5]; direct effects on the catalytic region): potently inhibited
inhibition of catalytic domain of all PKN isoforms [5]: inhibited
effect on PKA (PKA): no inhibitory effect
effect on PKCδ (PKCδ): no inhibitory effect

KRRKPSFRNP [NS1]
phosphorylation by PKCα (rat PKCα): efficiently phosphorylated
phosphorylation by PKCδ (rat PKCδ): efficiently phosphorylated

LSKVTSKCGS [tau320]
phosphorylation by PKN1 (human PKN1 [6]): efficiently phosphorylated
phosphorylation by PKCδ (rat PKCδ): efficiently phosphorylated

NERHEVQLDMEPQGCLV
inhibition of peptide kinase activity of PKN1 (human PKN1 [4]): did not inhibit

PRLRRQKKIFSKQQG [PRL]
Ki (human PKN1 [4]): 700 nM
effect on apparent Km for δpeptide (human PKN1 [4]; Michaelis–Menten fit, increasing PRL concentrations): increased the apparent Km

PRLRRQKKIFSKQQG-NH-CH2CH2-SH [PRL-SH]
selectivity for PKN over PKC in vitro (PKN [7]): selective inhibition of PKN

PVIERIPRLRRQKKI
inhibition of peptide kinase activity of PKN1 (human PKN1 [4]): partially inhibited

QKKIFSKQQGKAFQAARQMN
inhibition of peptide kinase activity of PKN1 (human PKN1 [4]): partially inhibited
